Assays:
[1] = target: T1, Integrin alpha-IIb/beta-3 (Homo sapiens, UniProt P08514+P05106); experiment: Inhibition of 17.5 uM ADP-induced platelet aggregation of human platelet-rich plasma
In short: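 Aggregation of human platelets in platelet-rich plasma. Values are the average of at least 3 determinations.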

[2] = target: T1, Integrin alpha-IIb/beta-3; experiment: Inhibition of thrombin-induced platelet aggregation assay at 20 uM

T1 sequence (P05106 27-788 limits assumed): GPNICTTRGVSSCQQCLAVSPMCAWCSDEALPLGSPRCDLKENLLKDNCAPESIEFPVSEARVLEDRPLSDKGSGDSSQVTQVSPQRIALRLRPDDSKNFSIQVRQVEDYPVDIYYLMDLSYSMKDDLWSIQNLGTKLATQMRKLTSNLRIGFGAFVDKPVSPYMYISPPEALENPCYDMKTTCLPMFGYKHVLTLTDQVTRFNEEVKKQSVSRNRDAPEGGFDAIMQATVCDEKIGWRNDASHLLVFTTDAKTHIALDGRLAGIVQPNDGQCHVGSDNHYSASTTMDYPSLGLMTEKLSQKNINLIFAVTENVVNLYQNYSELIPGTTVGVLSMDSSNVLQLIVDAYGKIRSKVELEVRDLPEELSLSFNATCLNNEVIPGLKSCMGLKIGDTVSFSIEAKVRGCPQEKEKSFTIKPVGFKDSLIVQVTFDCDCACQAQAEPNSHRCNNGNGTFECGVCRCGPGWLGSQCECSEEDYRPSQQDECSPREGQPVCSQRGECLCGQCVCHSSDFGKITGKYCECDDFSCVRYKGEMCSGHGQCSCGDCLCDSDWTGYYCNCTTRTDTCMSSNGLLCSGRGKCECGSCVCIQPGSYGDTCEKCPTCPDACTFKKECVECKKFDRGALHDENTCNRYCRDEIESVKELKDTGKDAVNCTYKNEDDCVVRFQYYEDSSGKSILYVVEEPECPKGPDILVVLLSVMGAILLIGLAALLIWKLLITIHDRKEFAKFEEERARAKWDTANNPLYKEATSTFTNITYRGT
T1 sequence (P08514 32-887 limits assumed): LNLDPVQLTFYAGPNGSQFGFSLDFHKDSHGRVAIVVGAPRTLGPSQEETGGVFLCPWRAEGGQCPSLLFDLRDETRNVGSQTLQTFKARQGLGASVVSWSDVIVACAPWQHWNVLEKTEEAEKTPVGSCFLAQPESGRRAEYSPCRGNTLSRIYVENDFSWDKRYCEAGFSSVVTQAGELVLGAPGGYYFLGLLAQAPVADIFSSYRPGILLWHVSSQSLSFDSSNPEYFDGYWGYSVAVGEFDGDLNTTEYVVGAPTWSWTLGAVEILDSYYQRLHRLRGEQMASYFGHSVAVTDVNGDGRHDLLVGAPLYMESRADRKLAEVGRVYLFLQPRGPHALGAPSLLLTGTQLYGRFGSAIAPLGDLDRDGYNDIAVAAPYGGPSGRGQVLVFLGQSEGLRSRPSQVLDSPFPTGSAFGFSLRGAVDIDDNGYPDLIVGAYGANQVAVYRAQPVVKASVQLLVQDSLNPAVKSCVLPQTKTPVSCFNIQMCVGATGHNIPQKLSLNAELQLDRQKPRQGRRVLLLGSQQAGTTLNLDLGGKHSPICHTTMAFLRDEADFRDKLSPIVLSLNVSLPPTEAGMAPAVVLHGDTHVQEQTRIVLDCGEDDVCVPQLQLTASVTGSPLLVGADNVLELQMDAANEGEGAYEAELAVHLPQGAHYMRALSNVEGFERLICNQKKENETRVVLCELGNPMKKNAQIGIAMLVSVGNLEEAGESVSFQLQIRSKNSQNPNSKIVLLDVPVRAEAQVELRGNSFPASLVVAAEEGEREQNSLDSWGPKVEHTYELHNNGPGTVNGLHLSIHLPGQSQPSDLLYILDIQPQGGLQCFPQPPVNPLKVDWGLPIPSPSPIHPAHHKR
T1 sequence (P08514 891-1039 limits assumed): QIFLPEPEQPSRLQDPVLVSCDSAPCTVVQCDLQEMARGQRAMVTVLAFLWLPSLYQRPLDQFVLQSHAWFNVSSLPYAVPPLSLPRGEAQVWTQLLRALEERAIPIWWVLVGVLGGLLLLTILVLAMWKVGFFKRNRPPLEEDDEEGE

Compound	IC50 [1] [nM]	IC50 [2] [nM]
C[C@H](CC(=O)O)N1CC(=O)N(C(C)(C)C)c2c(Cl)cc(C#Cc3ccc(C(=N)N)cc3)cc2C1=O [(R)-3-[1-tert-Butyl-7-(4-carbamimidoyl-phenylethynyl)-9-chloro-2,5-dioxo-1,2,3,5-tetrahydro-benzo[e][1,4]diazepin-4-yl]-butyric acid]	1300	
C[C@@H](CC(=O)O)N1CC(=O)N(C)c2c(Cl)cc(C#Cc3ccc(C(=N)N)cc3)cc2C1=O [(S)-3-[7-(4-Carbamimidoyl-phenylethynyl)-9-chloro-1-methyl-2,5-dioxo-1,2,3,5-tetrahydro-benzo[e][1,4]diazepin-4-yl]-butyric acid]	159	313
C[C@H](CC(=O)O)N1CC(=O)N(C)c2ccc(C#Cc3ccc(C(=N)N)cc3)cc2C1=O [(R)-3-[7-(4-Carbamimidoyl-phenylethynyl)-1-methyl-2,5-dioxo-1,2,3,5-tetrahydro-benzo[e][1,4]diazepin-4-yl]-butyric acid]	820	
CN1C(=O)CN(CCC(=O)O)C(=O)c2cc(C#Cc3ccc(C(=N)N)cc3)ccc21 [3-[7-(4-Carbamimidoyl-phenylethynyl)-1-methyl-2,5-dioxo-1,2,3,5-tetrahydro-benzo[e][1,4]diazepin-4-yl]-propionic acid(G6249)]		213

More lines, in order of falling IC50 [1], values ahead:

IC50 [1] [nM]	IC50 [2] [nM]	Compound
92		C[C@@H](CC(=O)O)N1CC(=O)N(C(C)(C)C)c2ccc(C#Cc3ccc(C(=N)N)cc3)cc2C1=O [(S)-3-[1-tert-Butyl-7-(4-carbamimidoyl-phenylethynyl)-2,5-dioxo-1,2,3,5-tetrahydro-benzo[e][1,4]diazepin-4-yl]-butyric acid]
78	138	C[C@@H](CC(=O)O)N1CC(=O)N(C)c2ccc(C#Cc3ccc(C(=N)N)cc3)cc2C1=O [(S)-3-[7-(4-Carbamimidoyl-phenylethynyl)-1-methyl-2,5-dioxo-1,2,3,5-tetrahydro-benzo[e][1,4]diazepin-4-yl]-butyric acid]
34	60	C[C@@H](CC(=O)O)N1CC(=O)N(C(C)(C)C)c2c(Cl)cc(C#Cc3ccc(C(=N)N)cc3)cc2C1=O [(S)-3-[1-tert-Butyl-7-(4-carbamimidoyl-phenylethynyl)-9-chloro-2,5-dioxo-1,2,3,5-tetrahydro-benzo[e][1,4]diazepin-4-yl]-butyric acid]
